{
  "source": "ChEMBL document CHEMBL3091450",
  "about": "“Melosuavines A-H, cytotoxic bisindole alkaloid derivatives from Melodinus suaveolens” (J Nat Prod, 2013)",
  "format_in_all_cases": "functional, cell-based",
  "key": {"SW480": {"system": "SW480", "assay": "Cytotoxicity against human SW480 cells after 48 hrs by MTT assay", "settings": "SW480, 48 h", "how_it_was_run": "(§1)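 Cells kept in RPMI-1640 or DMEM with 10% FBS, 37 °C, 5% CO2. Adherent lines plated and left 12 h to attach; suspension cells (HL-60) plated at 1 × 10^5 cells/mL just before dosing. Compounds in DMSO at 0.064, 0.32, 1.6, 8 and 40 μM, triplicate wells, 48 h; cisplatin positive control. MTT viability read-out, IC50 by Reed and Muench method.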"}, "MCF7": {"system": "MCF7", "assay": "Cytotoxicity against human MCF7 cells after 48 hrs by MTT assay", "settings": "MCF7, 48 h", "how_it_was_run": "as §1"}, "[1]": {"assay": "Cytotoxicity against human […] cells after 48 hrs by MTT assay", "how_it_was_run": "as §1"}, "A549": {"system": "A549", "assay": "Cytotoxicity against human A549 cells after 48 hrs by MTT assay", "settings": "A549, 48 h", "how_it_was_run": "as §1"}, "HL-60": {"system": "HL-60", "assay": "Cytotoxicity against human HL60 cells after 48 hrs by MTT assay", "settings": "HL-60, 48 h", "how_it_was_run": "as §1"}},
  "data": [
    {"molecule": "C=C[C@]12C=C[C@H](c3cc4c(cc3O)NC3=C(C(=O)OC)C[C@]5(CC)C=CCN6CC[C@@]34[C@@H]65)N3CC[C@@]4(c5ccccc5NC(=O)[C@]4(C(=O)OC)C1)[C@@H]32", "note": "(relative stereo)", "values": [
      {"measurement": "IC50", "setting": "SW480", "value": 9.8, "unit": "µM"},
      {"measurement": "IC50", "setting": "MCF7", "value": 11.6, "unit": "µM"},
      {"measurement": "IC50", "setting": "[1]", "value": 5.9, "unit": "µM"},
      {"measurement": "IC50", "setting": "A549", "value": 11, "unit": "µM"},
      {"measurement": "IC50", "setting": "HL-60", "value": 2.6, "unit": "µM"}
    ]},
    {"molecule": "CC[C@]12C=CCN3CC[C@]4(C(=C(C(=O)OC)C1)Nc1cc(O)c([C@@H]5C[C@]67c8ccccc8N[C@@]68CC[C@]6(C=CCN5[C@@H]67)C[C@H]8C(=O)OC)cc14)[C@@H]32", "note": "(relative stereo)", "values": [
      {"measurement": "IC50", "setting": "SW480", "value": 3.8, "unit": "µM"},
      {"measurement": "IC50", "setting": "MCF7", "value": 9.5, "unit": "µM"},
      {"measurement": "IC50", "setting": "[1]", "value": 3.1, "unit": "µM"},
      {"measurement": "IC50", "setting": "A549", "value": 3.4, "unit": "µM"},
      {"measurement": "IC50", "setting": "HL-60", "value": 1, "unit": "µM"}
    ]},
    {"molecule": "CC[C@]12C=CCN3CC[C@]4(C(=C(C(=O)OC)C1)Nc1cc(O)c([C@H]5C=C[C@@]6(CC)CC(C(=O)OC)=C7Nc8cc(O)ccc8[C@@]78CCN5[C@@H]68)cc14)[C@@H]32", "note": "(relative stereo)", "values": [
      {"measurement": "IC50", "setting": "SW480", "value": 12.5, "unit": "µM"},
      {"measurement": "IC50", "setting": "MCF7", "value": 10.7, "unit": "µM"},
      {"measurement": "IC50", "setting": "[1]", "value": 12.6, "unit": "µM"},
      {"measurement": "IC50", "setting": "A549", "value": 12.4, "unit": "µM"},
      {"measurement": "IC50", "setting": "HL-60", "value": 4.8, "unit": "µM"}
    ]},
    {"molecule": "CC[C@]12C=CCN3CC[C@]4(C(=C(C(=O)OC)C1)Nc1cc(O)c([C@@H]5C=C[C@@]6(CC)CC(C(=O)OC)=C7Nc8cc(O)ccc8[C@@]78CCN5[C@@H]68)cc14)[C@@H]32", "note": "(relative stereo)", "values": [
      {"measurement": "IC50", "setting": "SW480", "value": 4, "unit": "µM"},
      {"measurement": "IC50", "setting": "MCF7", "value": 6.6, "unit": "µM"},
      {"measurement": "IC50", "setting": "[1]", "value": 3.6, "unit": "µM"},
      {"measurement": "IC50", "setting": "A549", "value": 7.5, "unit": "µM"},
      {"measurement": "IC50", "setting": "HL-60", "value": 3.5, "unit": "µM"}
    ]},
    {"molecule": "CC[C@]12C=CCN3CC[C@]4(C(=C(C(=O)OC)C1)Nc1cc(O)c([C@@H]5[C@@H]6O[C@@H]6[C@]67CC[C@@]8(Nc9ccccc9[C@@]89CCN5[C@@H]69)[C@H](C(=O)OC)C7)cc14)[C@@H]32", "note": "(relative stereo)", "values": [
      {"measurement": "IC50", "setting": "SW480", "value": "> 40", "unit": "µM"},
      {"measurement": "IC50", "setting": "MCF7", "value": "> 40", "unit": "µM"},
      {"measurement": "IC50", "setting": "[1]", "value": "> 40", "unit": "µM"},
      {"measurement": "IC50", "setting": "A549", "value": "> 40", "unit": "µM"},
      {"measurement": "IC50", "setting": "HL-60", "value": "> 40", "unit": "µM"}
    ]},
    {"molecule": "C=C[C@]12C=C[C@@H](c3cc4c(cc3O)NC3=C(C(=O)OC)C[C@]5(CC)C=CCN6CC[C@@]34[C@@H]65)N3CC[C@@]4(c5ccccc5NC(=O)[C@]4(C(=O)OC)C1)[C@@H]32", "note": "(relative stereo)", "values": [
      {"measurement": "IC50", "setting": "SW480", "value": 2.9, "unit": "µM"},
      {"measurement": "IC50", "setting": "MCF7", "value": 6.1, "unit": "µM"},
      {"measurement": "IC50", "setting": "[1]", "value": 3.1, "unit": "µM"},
      {"measurement": "IC50", "setting": "A549", "value": 8.9, "unit": "µM"},
      {"measurement": "IC50", "setting": "HL-60", "value": 2.8, "unit": "µM"}
    ]},
    {"molecule": "CC[C@]12C=CCN3CCc4c(n(c5ccccc45)[C@@H](c4cc5c(cc4O)NC4=C(C(=O)OC)C[C@]6(CC)C=CCN7CC[C@@]45[C@@H]76)C1)[C@@H]32", "values": [
      {"measurement": "IC50", "setting": "SW480", "value": 9.7, "unit": "µM"},
      {"measurement": "IC50", "setting": "MCF7", "value": 9.5, "unit": "µM"},
      {"measurement": "IC50", "setting": "[1]", "value": 10, "unit": "µM"},
      {"measurement": "IC50", "setting": "A549", "value": 14.3, "unit": "µM"},
      {"measurement": "IC50", "setting": "HL-60", "value": 3.6, "unit": "µM"}
    ]},
    {"molecule": "C=C[C@]12C=CCN3[C@@H](c4cc5c(cc4O)NC4=C(C(=O)OC)C[C@]6(CC)C=CCN7CC[C@@]45[C@@H]76)C[C@@]4(c5ccccc5NC(=O)[C@]4(C(=O)OC)C1)[C@@H]32", "note": "(relative stereo)", "values": [
      {"measurement": "IC50", "setting": "SW480", "value": "> 40", "unit": "µM"},
      {"measurement": "IC50", "setting": "MCF7", "value": "> 40", "unit": "µM"},
      {"measurement": "IC50", "setting": "[1]", "value": 29, "unit": "µM"},
      {"measurement": "IC50", "setting": "A549", "value": "> 40", "unit": "µM"},
      {"measurement": "IC50", "setting": "HL-60", "value": 17.6, "unit": "µM"}
    ]},
    {"molecule": "CC[C@]12C=CCN3CCc4c(n(c5ccccc45)[C@@H](c4cc5c(cc4OC)NC4=C(C(=O)OC)C[C@]6(CC)C=CCN7CC[C@@]45[C@@H]76)C1)[C@@H]32", "note": "(relative stereo)", "values": [
      {"measurement": "IC50", "setting": "SW480", "value": "> 40", "unit": "µM"},
      {"measurement": "IC50", "setting": "MCF7", "value": "> 40", "unit": "µM"},
      {"measurement": "IC50", "setting": "[1]", "value": "> 40", "unit": "µM"},
      {"measurement": "IC50", "setting": "A549", "value": "> 40", "unit": "µM"},
      {"measurement": "IC50", "setting": "HL-60", "value": "> 40", "unit": "µM"}
    ]},
    {"molecule": "CC[C@]12C=CCN3CC[C@]4(C(=C(C(=O)OC)C1)Nc1cc(O)c([C@@H]5[C@@H]6O[C@@H]6[C@@]6(CC)CC(C(=O)OC)=C7Nc8cc(O)ccc8[C@@]78CCN5[C@@H]68)cc14)[C@@H]32", "note": "(relative stereo)", "values": [
      {"measurement": "IC50", "setting": "SW480", "value": 14.4, "unit": "µM"},
      {"measurement": "IC50", "setting": "MCF7", "value": 11.6, "unit": "µM"},
      {"measurement": "IC50", "setting": "[1]", "value": 13.8, "unit": "µM"},
      {"measurement": "IC50", "setting": "A549", "value": 9.7, "unit": "µM"},
      {"measurement": "IC50", "setting": "HL-60", "value": 5.5, "unit": "µM"}
    ]}
  ]
}
